Assay results from ChEMBL document CHEMBL3792374, “Discovery of a ring-opened derivative of 3-n-butylphthalide bearing NO/H2S-donating moieties as a potential anti-ischemic stroke agent” (Eur J Med Chem, 2016).
Calls of active or inactive are those of the source. The rule behind the calls is not given here.

Assays:
[1] = Induction of nitric oxide release in potassium phosphate buffer at pH 7.4 at 0.1 mM after 45 mins by Griess assay; assay type: physicochemical; conditions: pH 7.4, 0.75 h, 100 µM
Procedure, shortened: (§1)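 Compound (0.1 mM) in PBS pH 7.4 containing 2% DMSO and 5.0 mM L-cysteine was held at 37 °C for 15–300 min. Samples were taken every 15 min up to 120 min, then every 30 min. Each sample was reacted with Griess reagent for 10 min at 37 °C and absorbance read at 540 nm. Nitrite was quantified from a nitrite standard curve. Means reported; intra-group variation <10%.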

[2] = Induction of nitric oxide release in potassium phosphate buffer at pH 7.4 at 0.1 mM after 30 mins by Griess assay; assay type: physicochemical; conditions: pH 7.4, 0.5 h, 100 µM; procedure, shortened: as §1
[3] = Induction of nitric oxide release in potassium phosphate buffer at pH 7.4 at 0.1 mM after 150 mins by Griess assay; assay type: physicochemical; conditions: pH 7.4, 2.5 h, 100 µM; procedure, shortened: as §1
[4] = Induction of nitric oxide release in potassium phosphate buffer at pH 7.4 at 0.1 mM after 180 mins by Griess assay; assay type: physicochemical; conditions: pH 7.4, 3 h, 100 µM; procedure, shortened: as §1
[5] = Induction of nitric oxide release in potassium phosphate buffer at pH 7.4 at 0.1 mM after 300 mins by Griess assay; assay type: physicochemical; conditions: pH 7.4, 5 h, 100 µM; procedure, shortened: as §1
[6] = Induction of nitric oxide release in potassium phosphate buffer at pH 7.4 at 0.1 mM after 90 mins by Griess assay; assay type: physicochemical; conditions: pH 7.4, 1.5 h, 100 µM; procedure, shortened: as §1
[7] = Antiplatelet activity in rabbit platelet-rich plasma assessed as inhibition of ADP-induced platelet aggregation preincubated for 5 mins followed by addition of ADP measured within 5 mins by Borns turbidimetric method; assay type: functional; conditions: Oryctolagus cuniculus
Procedure, shortened: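 Platelet-rich plasma from citrated rabbit carotid blood was preincubated in duplicate at 37 °C for 5 min with compound at 0.1, 0.2, 0.4, 0.8 or 1.6 mM. ADP-induced aggregation was then recorded turbidimetrically, as maximal light transmission within 5 min. Inhibition was calculated versus vehicle control, and IC50 values were derived. Mean ± SD, n = 6, ANOVA/Tukey.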

[8] = Induction of nitric oxide release in potassium phosphate buffer at pH 7.4 at 0.1 mM after 60 mins by Griess assay; assay type: physicochemical; conditions: pH 7.4, 1 h, 100 µM; procedure, shortened: as §1
[9] = Induction of nitric oxide release in potassium phosphate buffer at pH 7.4 at 0.1 mM after 240 mins by Griess assay; assay type: physicochemical; conditions: pH 7.4, 4 h, 100 µM; procedure, shortened: as §1
[10] = tested on: Liver; assay: Induction of hydrogen sulfide release in rat liver homogenate at 100 uM after 90 mins by microplate reader method (reference value: 1.03 to 1.21%); assay type: functional, tissue-based
Procedure, shortened: (§2)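 Compound was incubated at 37 °C for 0–90 min with fresh rat liver homogenate. The reaction was stopped with 1% zinc acetate and 10% trichloroacetic acid. N,N-dimethyl-p-phenylenediamine sulfate in 7.2 M HCl and FeCl3 in 1.2 M HCl were added, and absorbance was read at 670 nm after 10 min. Values were calculated against an NaHS standard curve as cumulative % conversion to H2S, n = 6.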

[11] = Induction of nitric oxide release in potassium phosphate buffer at pH 7.4 at 0.1 mM after 105 mins by Griess assay; assay type: physicochemical; conditions: pH 7.4, 1.75 h, 100 µM; procedure, shortened: as §1
[12] = tested on: Liver; assay: Induction of hydrogen sulfide release in rat liver homogenate at 100 uM after 15 mins by microplate reader method (reference value: 1.03 to 1.21%); assay type: functional, tissue-based; procedure, shortened: as §2
[13] = Induction of nitric oxide release in potassium phosphate buffer at pH 7.4 at 0.1 mM after 120 mins by Griess assay; assay type: physicochemical; conditions: pH 7.4, 2 h, 100 µM; procedure, shortened: as §1
[14] = Induction of nitric oxide release in potassium phosphate buffer at pH 7.4 at 0.1 mM after 15 mins by Griess assay; assay type: physicochemical; conditions: pH 7.4, 0.25 h, 100 µM; procedure, shortened: as §1
[15] = Induction of nitric oxide release in potassium phosphate buffer at pH 7.4 at 0.1 mM after 75 mins by Griess assay; assay type: physicochemical; conditions: pH 7.4, 1.25 h, 100 µM; procedure, shortened: as §1
[16] = tested on: Liver; assay: Induction of hydrogen sulfide release in rat liver homogenate at 100 uM after 30 mins by microplate reader method (reference value: 1.03 to 1.21%); assay type: functional, tissue-based; procedure, shortened: as §2
[17] = tested on: Liver; assay: Induction of hydrogen sulfide release in rat liver homogenate at 100 uM after 60 mins by microplate reader method (reference value: 1.03 to 1.21%); assay type: functional, tissue-based; procedure, shortened: as §2
[18] = Antiplatelet activity in rabbit platelet-rich plasma assessed as inhibition of ADP-induced platelet aggregation at 0.1 mM preincubated for 5 mins followed by addition of ADP measured within 5 mins by Borns turbidimetric method; assay type: functional; conditions: Oryctolagus cuniculus
Procedure, shortened: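 Rabbit carotid blood was citrated (3.8%, 9:1). PRP was obtained at 500 g for 10 min and PPP at 3000 g for 10 min. PRP was preincubated in duplicate for 5 min at 37 °C with 0.1 mM compound, plus carboxy-PTIO or BSS where indicated. ADP was then added and maximal light transmission recorded within 5 min, within 3 h of blood collection. Inhibition % was calculated versus control. Mean ± SD of three independent experiments.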

[19] = tested on: Rattus norvegicus; assay: Antioxidant activity in Sprague-Dawley rat brain tissue model of transient middle cerebral artery occlusion stroke model assessed as increase in superoxide dismutase levels per mg of protein at 80 mg/kg […] measured 24 hrs after reperfusion by nitroblue tetrazolium assay relative to control; assay type: functional
[20] = tested on: Rattus norvegicus; assay: Neuroprotective activity in Sprague-Dawley rat model of transient middle cerebral artery occlusion stroke model assessed as neurological deficit at 80 mg/kg administered via oral gavage for 7 days after ischemia onset measured 24 hrs after middle cerebral artery occlusion by Longa's method; assay type: functional, organism-based; conditions: in the assay text read “before ischemia onset” for “after ischemia onset”
Procedure, shortened: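 Male SD rats (280–320 g) received daily gavage for 7 days, with 0.5% CMC-Na as vehicle. Two hours after the last dose they underwent 2 h MCAO with reperfusion under chloral hydrate anesthesia; core temperature was held at 37 °C. Neurological deficit was scored blinded by Longa's method 24 h after reperfusion, between 10 and 11 a.m. Kruskal–Wallis test followed by Mann–Whitney U test.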

[21] = tested on: Rattus norvegicus; assay: Antioxidant activity in Sprague-Dawley rat brain tissue model of transient middle cerebral artery occlusion stroke model assessed as increase in glutathione peroxidase levels per mg of protein at 80 mg/kg […] measured 24 hrs after reperfusion by DTNB assay relative to control; assay type: functional

Activity [1] | Activity [2] | Activity [3] | Activity [4] | Activity [5] | Activity [6] | IC50 [7] | Activity [8] | Activity [9] | Activity [11] | Activity [13] | Activity [14] | Activity [15] | SMILES | Activity [10] | Activity [12] | Activity [16] | Activity [17] | inhibition at 100 µM [18] | further results
4.58 µM | 3.86 µM | 8.32 µM | 8.34 µM | 8.37 µM | 7.45 µM | 360 µM | 6.13 µM | 8.25 µM | 8.3 µM | 8.37 µM | 2.1 µM | 7.04 µM | CCCCC(OC(=O)CN1CCN(CCCCOc2ccc(-c3cc(=S)ss3)cc2)CC1)c1ccccc1C(=O)Oc1ccc(/C=C/C(=O)OCCCCO[N+](=O)[O-])cc1OC (racemic) | 2.72% | 1.74% | 1.85% | 2.71% | 19.7% | –
6.09 µM | 5.45 µM | 10.12 µM | 10.14 µM | 10.22 µM | 9.11 µM | 190 µM | 7.88 µM | 10.18 µM | 9.58 µM | 10.01 µM | 3.01 µM | 8.28 µM | CCCCC(OC(=O)CN1CCN(CCCCCCOc2ccc(-c3cc(=S)ss3)cc2)CC1)c1ccccc1C(=O)Oc1ccc(/C=C/C(=O)OCCCCCCO[N+](=O)[O-])cc1OC (racemic) | 3.32% | 2.53% | 2.83% | 3.3% | 19.7% | –
1.89 µM | 1.27 µM | 3.25 µM | 3.23 µM | 3.32 µM | 2.56 µM | 430 µM | 2.22 µM | 3.32 µM | 2.98 µM | 3.18 µM | 0.91 µM | 2.36 µM | CCCCC(OC(=O)CN1CCN(CCCOc2ccc(-c3cc(=S)ss3)cc2)CC1)c1ccccc1C(=O)Oc1ccc(/C=C/C(=O)OCCCCO[N+](=O)[O-])cc1OC (racemic) | 1.23% | 0.65% | 0.83% | 1.21% | 19.7% | –
4.13 µM | 3.17 µM | 7.28 µM | 7.47 µM | 7.51 µM | 5.97 µM | 430 µM | 4.98 µM | 7.51 µM | 6.41 µM | 6.88 µM | 1.96 µM | 5.53 µM | CCCCC(OC(=O)CN1CCN(CCCCCCOc2ccc(-c3cc(=S)ss3)cc2)CC1)c1ccccc1C(=O)Oc1ccc(/C=C/C(=O)OCCO[N+](=O)[O-])cc1OC (racemic) | 2.41% | 1.6% | 1.73% | 2.39% | 19.7% | –
5.98 µM | 4.21 µM | 9.25 µM | 9.29 µM | 9.57 µM | 8.14 µM | 210 µM | 6.58 µM | 9.44 µM | 8.64 µM | 8.76 µM | 2.37 µM | 7.84 µM | CCCCC(OC(=O)CN1CCN(CCOc2ccc(-c3cc(=S)ss3)cc2)CC1)c1ccccc1C(=O)Oc1ccc(/C=C/C(=O)OCCCCCCO[N+](=O)[O-])cc1OC (racemic) | 3.82% | 2.62% | 2.83% | 3.74% | 19.7% | –
3.26 µM | 2.24 µM | 5.3 µM | 5.31 µM | 5.38 µM | 4.68 µM | 320 µM | 4 µM | 5.33 µM | 4.98 µM | 5.09 µM | 1.17 µM | 4.36 µM | CCCCC(OC(=O)CN1CCN(CCCCOc2ccc(-c3cc(=S)ss3)cc2)CC1)c1ccccc1C(=O)Oc1ccc(/C=C/C(=O)OCCCCCCO[N+](=O)[O-])cc1OC (racemic) | 1.35% | 0.75% | 0.92% | 1.33% | 19.7% | –
– | – | – | – | – | – | 740 µM | – | – | – | – | – | – | CCCCC1OC(=O)c2ccccc21 (stereo not drawn) [RAC-3-N-BUTYLPHTHALIDE] | – | – | – | – | 12.9% | Activity [19]: 24.36%; Activity [20]: inactive; Activity [21]: 63.55%
3.09 µM | 2 µM | 5.46 µM | 5.48 µM | 5.56 µM | 4.8 µM | 390 µM | 4 µM | 5.51 µM | 5.1 µM | 5.3 µM | 1.45 µM | 4.4 µM | CCCCC(OC(=O)CN1CCN(CCCCCCOc2ccc(-c3cc(=S)ss3)cc2)CC1)c1ccccc1C(=O)Oc1ccc(/C=C/C(=O)OCCCCO[N+](=O)[O-])cc1OC (racemic) | 1.82% | 0.95% | 1.05% | 1.81% | 19.7% | –
